In data set [1] the test system is Mus musculus. Briefly: Neurotoxicity in Swiss albino mouse at 300 mg/kg, ip after 0.5 hrs. Type of data set: toxicity, organism-based. The note with it: in vivo. Also on record: dose 300 mg/kg, route intraperitoneal. An outline of the steps: (§1)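 Acute neurotoxicity by rotorod test in mice given 30, 100 and 300 mg/kg ip, assessed 0.5 and 4.0 h after dosing. Reported as the minimal dose producing the effect in half or more of the animals. Absence of activity is judged at the 300 mg/kg maximum.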

Data set [2] relates to Rattus norvegicus. Briefly: Anticonvulsant activity against subcutaneous strychnine-induced seizures in ip dosed Wistar rat assessed as minimum effective dose after 4 hrs. Format: functional. As to conditions: read-out: MED. The gist of the method:
(§2)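 Rats; subcutaneous strychnine-induced seizure model with compounds given intraperitoneally at 30, 100 and 300 mg/kg. Activity is checked at 0.5 h and 4.0 h and recorded as the minimal dose active in at least half of the animals. Absence of activity is judged at the 300 mg/kg maximum.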

In data set [3] the test system is Rattus norvegicus. Briefly: Anticonvulsant activity against subcutaneous strychnine-induced seizures in Wistar rat at 300 mg/kg, ip after 0.5 hrs. Type of data set: functional, organism-based. Also on record: dose 300 mg/kg. An outline of the steps: as §2
In data set [4] the test system is Mus musculus. Briefly: Anticonvulsant activity against subcutaneous pentylenetetrazole-induced seizures in ip dosed Swiss albino mouse assessed as minimum effective dose after 4 hrs. Type of data set: functional. The note with it: read-out: MED. The gist of the method: (§3)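 Mice; subcutaneous pentylenetetrazole seizure screen after ip dosing at 30, 100 and 300 mg/kg, read 0.5 and 4.0 h post-dose. Scored as the lowest dose protecting at least half of the animals. Absence of activity is judged at the 300 mg/kg maximum.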

In data set [5] the test system is Mus musculus. Put plainly: Anticonvulsant activity against subcutaneous pentylenetetrazole-induced seizures in Swiss albino mouse at 300 mg/kg, ip after 0.5 hrs. Type of data set: functional, organism-based. Also on record: dose 300 mg/kg. The gist of the method:
as §3

Data set [6] has as its system Mus musculus. Put plainly: Anticonvulsant activity against maximal electroshock-induced seizures in ip dosed Swiss albino mouse assessed as minimum effective dose after 4 hrs. Format: functional. As to conditions: read-out: MED. An outline of the steps: (§4)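 Mice; compounds given ip at 30, 100 and 300 mg/kg and tested in the maximal electroshock seizure model at 0.5 and 4.0 h after dosing. Read-out is the minimal dose giving protection in half or more of the animals. Absence of activity is judged at the 300 mg/kg maximum.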
In general terms: In the maximal electroshock model the usual endpoint is tonic extension of the hind limbs.

In data set [7] the test system is Mus musculus. Briefly: Anticonvulsant activity against maximal electroshock-induced seizures in ip dosed Swiss albino mouse assessed as minimum effective dose after 0.5 hrs. Type of data set: functional. The note with it: read-out: MED. The gist of the method:
as §4

The subject of data set [8] is Mus musculus. Briefly: Neurotoxicity in Swiss albino mouse at 300 mg/kg, ip after 4 hrs. The note with it: in vivo. Format: toxicity, organism-based. Also on record: dose 300 mg/kg, route intraperitoneal. The gist of the method: as §1
The subject of data set [9] is Rattus norvegicus. Briefly: Anticonvulsant activity against maximal electroshock-induced seizures in Wistar rat at 30 mg/kg, po after 0.25 hrs. Type of data set: functional, organism-based. Also on record: dose 30 mg/kg. An outline of the steps: (§5)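 Rats dosed orally at 30 mg/kg; maximal electroshock protection scored at 0.25, 0.5, 1, 2 and 4 h. Result is given as the number of protected rats out of four.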

In data set [10] the test system is Rattus norvegicus. Briefly: Anticonvulsant activity against maximal electroshock-induced seizures in Wistar rat at 30 mg/kg, po after 1 hr. Type of data set: functional, organism-based. Also on record: dose 30 mg/kg. An outline of the steps: as §5
Data set [11] concerns Rattus norvegicus. Put plainly: Anticonvulsant activity against maximal electroshock-induced seizures in Wistar rat at 30 mg/kg, po after 2 hrs. Also on record: dose 30 mg/kg. Type of data set: functional, organism-based. The gist of the method:
as §5

In data set [12] the test system is Rattus norvegicus. Briefly: Neurotoxicity in Wistar rat at 30 mg/kg, po after 0.25 hrs. Type of data set: toxicity, organism-based. As to conditions: in vivo. Also on record: dose 30 mg/kg, route oral. The gist of the method: (§6)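 Oral dosing in rats at 30 mg/kg, neurotoxicity (rotorod) scored at 0.25, 0.5, 1, 2 and 4 h post-administration. Counts are out of four rats per time point.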

For data set [13], the system named is Rattus norvegicus. Briefly: Neurotoxicity in Wistar rat at 30 mg/kg, po after 0.5 hrs. The note with it: in vivo. Also on record: dose 30 mg/kg, route oral. Type of data set: toxicity, organism-based. An outline of the steps: as §6
Data set [14] concerns Rattus norvegicus. Briefly: Neurotoxicity in Wistar rat at 30 mg/kg, po after 1 hr. Also on record: dose 30 mg/kg, route oral. Format: toxicity, organism-based. The note with it: in vivo. An outline of the steps: as §6
The test system of data set [15] is Rattus norvegicus. Put plainly: Neurotoxicity in Wistar rat at 30 mg/kg, po after 4 hrs. Type of data set: toxicity, organism-based. Also on record: dose 30 mg/kg, route oral. The note with it: in vivo. The gist of the method:
as §6

The subject of data set [16] is Rattus norvegicus. Put plainly: Increase in GABA level in Wistar rat midbrain assessed per mg of tissue at 100 mg/kg, ip after 2 hrs. Format: functional. The note with it: route intraperitoneal. An outline of the steps: (§7)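 Rats given 100 mg/kg ip and killed by decapitation 2 h later. Midbrain, medulla oblongata and cerebellum are placed separately in ice-cold 80% ethanol and processed for GABA, expressed per 100 mg tissue. Reference drug clobazam is given at 30 mg/kg ip. Values are mean ± SEM of six rats.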

Data set [17] concerns Rattus norvegicus. Briefly: Increase in GABA level in Wistar rat medulla oblangata assessed per mg of tissue at 100 mg/kg, ip after 2 hrs. Type of data set: functional, Medulla oblongata. The note with it: route intraperitoneal. The gist of the method: as §7
Data set [18] concerns Rattus norvegicus. Briefly: Increase in GABA level in Wistar rat cerebellum assessed per mg of tissue at 100 mg/kg, ip after 2 hrs. Format: functional. As to conditions: route intraperitoneal. The gist of the method: as §7
Data set [19] has as its system Mus musculus. Put plainly: Neurotoxicity in ip dosed Swiss albino mouse assessed as minimum dose required to cause toxicity after 4 hrs. Format: organism-based. As to conditions: in vivo. The gist of the method: as §1
For data set [20], the system named is Mus musculus. Put plainly: Neurotoxicity in ip dosed Swiss albino mouse assessed as minimum dose required to cause toxicity after 0.5 hrs. As to conditions: in vivo. Type of data set: organism-based. The gist of the method:
as §1

In data set [21] the test system is Rattus norvegicus. Briefly: Anticonvulsant activity against subcutaneous strychnine-induced seizures in ip dosed Wistar rat assessed as minimum effective dose after 0.5 hrs. Format: functional. The note with it: read-out: MED. An outline of the steps:
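Rats given 30, 100 or 300 mg/kg ip and challenged with subcutaneous strychnine. Protection was read at 0.5 and 4.0 h after dosing. The value is the minimal dose that gave activity in half or more of the animals; no activity at 300 mg/kg was the highest-dose cut-off.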

The subject of data set [22] is Mus musculus. Put plainly: Anticonvulsant activity against subcutaneous pentylenetetrazole-induced seizures in Swiss albino mouse at 300 mg/kg, ip after 4 hrs. Type of data set: functional, organism-based. Also on record: dose 300 mg/kg. The gist of the method:
as §3

The subject of data set [23] is Rattus norvegicus. Briefly: Anticonvulsant activity against maximal electroshock-induced seizures in Wistar rat at 30 mg/kg, po after 0.5 hrs. Format: functional, organism-based. Also on record: dose 30 mg/kg. An outline of the steps:
as §5

Data set [24] concerns Rattus norvegicus. Put plainly: Neurotoxicity in Wistar rat at 30 mg/kg, po after 2 hrs. Type of data set: toxicity, organism-based. Also on record: dose 30 mg/kg, route oral. The note with it: in vivo. An outline of the steps: as §6
The subject of data set [25] is Mus musculus. Briefly: Anticonvulsant activity against subcutaneous pentylenetetrazole-induced seizures in ip dosed Swiss albino mouse assessed as minimum effective dose after 0.5 hrs. Format: functional. As to conditions: read-out: MED. An outline of the steps:
as §3

The test system of data set [26] is Rattus norvegicus. Briefly: Increase in GABA level in Wistar rat midbrain assessed per mg of tissue at 30 mg/kg, ip after 2 hrs. Type of data set: functional. As to conditions: route intraperitoneal.
Data set [27] concerns Rattus norvegicus. Put plainly: Increase in GABA level in Wistar rat medulla oblangata assessed per mg of tissue at 30 mg/kg, ip after 2 hrs. Type of data set: functional, Medulla oblongata. The note with it: route intraperitoneal. The gist of the method: (§8)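 Rats dosed ip, killed by decapitation 2 h after dosing. Midbrain, medulla oblongata and cerebellum were each placed separately in ice-cold 80% ethanol and processed for GABA by a previously reported method. GABA was expressed per 100 mg tissue. Values are the mean ± SEM of six rats, compared with an untreated control group.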

Data set [28] has as its system Rattus norvegicus. Put plainly: Increase in GABA level in Wistar rat cerebellum assessed per mg of tissue at 30 mg/kg, ip after 2 hrs. Type of data set: functional. The note with it: route intraperitoneal. An outline of the steps:
as §8

Activity calls are given as the source filed them.

For `C/C(=N/NC(=O)Nc1nnc(COc2ccc3ccccc3c2)o1)c1ccc([N+](=O)[O-])cc1`, the Activity entry in the data set on Mus musculus [1], in the data set on Mus musculus [8], with Rattus norvegicus [12], with Rattus norvegicus [13], with Rattus norvegicus [14] and in the data set with Rattus norvegicus [15] was “Non-toxic” each time. Besides, the Activity in the data set with Rattus norvegicus [16] was found to be 45.5 µg; in the data set with Rattus norvegicus [17], 40.42 µg; with Rattus norvegicus [18], 27.56 µg. In addition, the minimal effective dose in the data set on Rattus norvegicus [2] amounted to 300 mg/kg; with Mus musculus [4] it was 300 mg/kg; in the data set with Mus musculus [6], 300 mg/kg; with Mus musculus [7] it was 100 mg/kg. Further, the MED entry in the data set with Rattus norvegicus [3] and in the data set with Mus musculus [5] was “inactive” throughout. In addition, the outcome with Rattus norvegicus [9], in the data set on Rattus norvegicus [10] and in the data set on Rattus norvegicus [11] was inactive.
Consider `O=C(N/N=C\c1ccc(O)cc1)Nc1nnc(COc2ccc3ccccc3c2)o1`, for which the Activity was 100 mg/kg in the data set on Mus musculus [19]; 100 mg/kg in the data set on Mus musculus [20]; “Non-toxic” in the data set on Rattus norvegicus [12]; “Non-toxic” in the data set on Rattus norvegicus [13]; “Non-toxic” in the data set with Rattus norvegicus [14]; “Non-toxic” in the data set on Rattus norvegicus [24]. In addition, the Activity in the data set with Rattus norvegicus [16] came to 53.77 µg; in the data set on Rattus norvegicus [17], 35.48 µg; in the data set on Rattus norvegicus [18], 28.53 µg. Besides, the minimal effective dose with Rattus norvegicus [2] was 300 mg/kg; with Rattus norvegicus [21], 100 mg/kg; with Mus musculus [6] it was 300 mg/kg; with Mus musculus [7] it was 100 mg/kg. Besides, the MED entry with Mus musculus [22] and in the data set on Mus musculus [5] was “inactive” in each case. Moreover, the outcome in the data set on Rattus norvegicus [9], in the data set on Rattus norvegicus [23] and with Rattus norvegicus [11] was inactive.
As to `O=C(N/N=C(/c1ccccc1)c1ccc([N+](=O)[O-])cc1)Nc1nnc(COc2ccc3ccccc3c2)o1`, the Activity result in the data set with Mus musculus [1], in the data set with Mus musculus [8], in the data set with Rattus norvegicus [12], in the data set with Rattus norvegicus [13], with Rattus norvegicus [14] and in the data set on Rattus norvegicus [24] was “Non-toxic” throughout. In addition, the Activity entry in the data set with Rattus norvegicus [15] is “Non-toxic”; with Rattus norvegicus [16], 67.72 µg; with Rattus norvegicus [17], 46.62 µg; in the data set on Rattus norvegicus [18] it was 29.75 µg. In addition, the minimal effective dose was 300 mg/kg in the data set on Rattus norvegicus [2]; 300 mg/kg in the data set on Mus musculus [4]; 100 mg/kg in the data set on Mus musculus [25]; 300 mg/kg with Mus musculus [6]; 100 mg/kg in the data set on Mus musculus [7]. For the same compound, the MED entry in the data set on Rattus norvegicus [3] was “inactive”. Besides, the result in the data set on Rattus norvegicus [9], in the data set with Rattus norvegicus [23], with Rattus norvegicus [10] and with Rattus norvegicus [11] was inactive.
Regarding `O=C(N/N=C(/c1ccccc1)c1ccc(O)cc1)Nc1nnc(COc2ccc3ccccc3c2)o1`, the Activity result in the data set with Mus musculus [1], in the data set with Mus musculus [8], in the data set on Rattus norvegicus [12], in the data set on Rattus norvegicus [13], with Rattus norvegicus [14] and with Rattus norvegicus [24] was “Non-toxic” in each case. The results for the Activity with Rattus norvegicus [16], in the data set with Rattus norvegicus [17] and in the data set on Rattus norvegicus [18] were 62.25 µg, 37.74 µg and 31.41 µg, respectively. In addition, the minimal effective dose came out at 300 mg/kg with Rattus norvegicus [2], 300 mg/kg in the data set with Mus musculus [4], 300 mg/kg in the data set with Mus musculus [6] and 100 mg/kg with Mus musculus [7]. The MED result with Rattus norvegicus [3] and in the data set with Mus musculus [5] was “inactive” in each case. In addition, the result with Rattus norvegicus [9], in the data set with Rattus norvegicus [23] and with Rattus norvegicus [10] was inactive.
On to `CN1C(=O)CC(=O)N(c2ccccc2)c2cc(Cl)ccc21` [CLOBAZAM], for which the Activity with Rattus norvegicus [26] was 69.51 µg; in the data set with Rattus norvegicus [27], 47.53 µg; in the data set with Rattus norvegicus [28] it was 35.44 µg.

Values taken from ChEMBL document CHEMBL1177802, “Novel semicarbazones based 2,5-disubstituted-1,3,4-oxadiazoles: one more step towards establishing four binding site pharmacophoric model hypothesis for anticonvulsant activity” (Bioorg Med Chem Lett, 2010).
